Screening data: PubChem BioAssay, SRMLSC
Only a selection was taken, and hits are over-represented in it overall.
PostGolgi ctrl: yeast control strain growth, post-Golgi counter-screen | efflux-deficient yeast background strain, growth absorbance A615, 16 h | inhibition, % at 10 µM | actives 5% (n = 98,000) | AID 738
BB579 growth dn: reduces growth of yeast BB579 in restrictive medium; S. cerevisiae BB579 growth, OD615, 48 h; inhibition, % at 10 µM; AID 804; actives 0.51% (n = 140,000);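 active = inhibition above a set limit, 3 SD over the mean compound inhibition, cut at about 44% in these data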
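Test system: S. cerevisiae DeaD strain BB579 yeast; Medium: restrictive CSMM-D medium; Compound: one dose, 10 µM compound with 0.25% DMSO; Incubation: 4 h cell preincubation, 48 h compound exposure, 30 °C humidified; Signal: OD at 615 nm; Benchmarks: amphotericin B at 10 µg/mL as positive control.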
PostGolgi yeast: growth inhibition of a yeast mutant, post-Golgi transport screen; actives 0.9% (n = 98,000); inhibition, % at 10 µM; post-Golgi transport phenotypic cell assay;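 note: yeast cells grown in 1536-well plates; yeast grown about 18 h at 30C before absorbance read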
Yeast life ext: yeast lifespan extension; S. cerevisiae growth with nicotinamide, OD615; deaD strain in restrictive glucose medium; actives 0.68% (n = 130,000); inhibition of the nicotinamide effect, % at 10 µM;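 active = inhibition above a set limit, placed 3 SD over the median of all compounds, cut at about 26% in these data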;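 note: 0% = nicotinamide-treated wells and 100% = cells grown without nicotinamide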
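Assay system: DeaD-strain S. cerevisiae. Medium: CSMM-D glucose medium, restrictive. Reagent: nicotinamide, 1.5 mM, co-present with compound. Compound: 10 µM single point, 0.25% DMSO. Schedule: culture preincubation 4 h, compound exposure 48 h, both 30 °C. Detection: absorbance at 615 nm.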
Numbers without * were called inactive; · = no result shown. Cut-off read from the data, not from the text of the source, unless noted: active = inhibition above about 30%; inactive = the rest.

SMILES	PostGolgi ctrl	BB579 growth dn	PostGolgi yeast	Yeast life ext
O=c1c2ccccc2nnn1CSc1nnc(COc2ccc(Cl)cc2)n1Cc1ccco1	82*	-77	103*	-4
Cc1cc(NC(=O)c2ccc(Cn3nc(C)c(Br)c3C)o2)no1	10	-47	-5	-9
O=C(Nc1nc(-c2ccccc2)cs1)C1CCCCN1S(=O)(=O)c1ccc(Cl)cc1 (configuration not stated)	57*	-23	3	-6
N/C(=N\c1nc2c(c(=O)[nH]1)CCCC2)Nc1ccccc1Sc1ccccc1	12	-94	1	-12
CCOC(=O)c1c(C)n(C)c2ccc(OC(=O)c3ccc([N+](=O)[O-])cc3)cc12	·	-37	·	0
CCOc1ccccc1C(=O)Nc1cc(Cl)ccc1O	87*	-49	9	-16
Cc1ccc(CSc2nc3c(c(=O)[nH]c(=O)n3C)n2CCC(C)C)cc1	41*	-72	2	2
CC(=O)c1ccccc1Oc1nc(CN2CCOCC2)nc2scc(-c3cccs3)c12	42*	-58	-3	-6
CCCC(=O)NC(c1cccs1)c1cc([N+](=O)[O-])c2cccnc2c1O (configuration not stated)	·	47*	·	-2
Cc1onc(-c2ccccc2Cl)c1C(=O)N1CCN(c2ccccc2)CC1	39*	-44	0	-17
CCOC(=O)c1ccccc1NC(=O)CN(c1ccccc1C)S(C)(=O)=O	26	-21	-1	-1
Cc1ccc(OC(F)F)c(NC(=O)Nc2cccc(C(F)(F)F)c2)c1	56*	-2	-2	-14
CC(C)(C)C(=O)Cn1c(=N)n(Cc2ccccc2)c2ccccc21	48*	-22	1	32*
CCN(CC)S(=O)(=O)c1cccc2cc(C(=O)O)c(O)cc12	6	-46	22	0
O=C(NNC(=O)c1ccccc1Br)c1ccc(SCC2CCCO2)c([N+](=O)[O-])c1 (configuration not stated)	17	-17	-4	-15
OC(CNCc1ccccc1)Cn1ccc2ccccc21 (configuration not stated)	·	-17	·	3
CC1CCCCN1c1nnc(NC(=O)c2cc(-c3ccc(Br)cc3)on2)s1 (configuration not stated)	46*	-30	3	-11
O=C1c2cccc3c([N+](=O)[O-])ccc(c23)C(=O)N1c1ccccn1	19	-5	18	20
COc1cccc(CNS(=O)(=O)/C=C/c2ccc3c(c2)OCO3)c1	4	-44	7	-14
Fc1ccc(N2CCN(C(c3cccs3)c3nnnn3C3CCCC3)CC2)cc1 (configuration not stated)	36*	-2	11	-29
CCOc1ccccc1OC(=O)c1ccco1	36*	11	-2	5
CCOc1cc(S(=O)(=O)Nc2ccc(CC)cc2)ccc1Cl	41*	-69	-8	11
O=C1CCC(/C=C/c2ccccc2)=NN1Cc1ccc(Cl)c(Cl)c1	60*	-28	23	-13
O=c1c2c3c(sc2ncn1/N=C/c1ccc([N+](=O)[O-])o1)CCCC3	60*	25	105*	65*
Cc1ccc(-c2nc3cc(NS(=O)(=O)c4ccc(C)cc4)ccc3o2)cc1	59*	-60	14	-6
SMILES	PostGolgi ctrl	BB579 growth dn	PostGolgi yeast	Yeast life ext
COc1ccc(OCC(O)CN2C(=O)NC(C)(C)C2=O)cc1 (configuration not stated)	8	-18	-3	-11
Nc1c(-c2cccc(Cl)c2)cnn1-c1cccc(C(F)(F)F)c1	13	-18	-5	-18
CC1C(=NO)C(C)C(c2ccc(N(C)C)cc2)NC1c1ccc(N(C)C)cc1 (configuration not stated)	5	-87	-3	-1
Cc1ccc(-c2nc3cccnc3o2)cc1NC(=O)COc1ccc(C(C)(C)C)cc1	42*	-14	5	-15
c1ccc(Cc2nnc(N3CCOCC3)c3ccccc23)cc1	45*	-25	1	-4
O=C(Nc1ccccc1)c1ccccc1NS(=O)(=O)c1ccc(Cl)s1	44*	-11	-8	-2
Cc1cc(C)c2c(CC(=O)Nc3nccs3)coc2c1	6	-40	-1	-8
Cc1ccc(C(=O)Nc2ccc(S(=O)(=O)N3CCc4ccccc4C3)cc2)o1	48*	-8	1	13
CCOC(=O)C1Cn2c(nc3c(c2=O)C2(CCCC2)Cc2ccccc2-3)S1 (configuration not stated)	38*	-21	-3	-23
CCOC(=O)C1CCN(C(=O)c2c(-c3c(Cl)cccc3Cl)noc2C)CC1	8	-93	33*	15
Cc1ccc(C)c(N2CCN(C(=O)CN(C)S(=O)(=O)c3cnc[nH]3)CC2)c1	6	-73	-9	-4
CCCCOC(=O)Nc1ccc2c(C)cc(=O)oc2c1	·	-36	·	·
CCSc1ccccc1C(=O)N1CCN(c2ccccc2F)CC1	3	-1	6	-12
O=C(CSc1nnc(SCc2ccccc2)s1)NNC(=S)Nc1ccccc1	·	-34	·	1
N#Cc1ccc(Cl)cc1NC(=O)COC(=O)[C@H](CCC(N)=O)NC(=O)c1ccc(F)cc1	·	-30	·	6
Cc1ccc(CN2CCN(/N=C/c3ccc(C)s3)CC2)cc1	·	-24	·	4
Cc1nn(-c2ccccc2)c(Cl)c1C(=O)Nc1nnc(C2CCCCC2)s1	1	-44	-3	-9
Cc1cccc2cc(C(c3nnnn3CC3CCCO3)N3CCc4ccccc4C3)c(=O)[nH]c12 (configuration not stated)	1	-21	1	31
CC1=NN(c2ccccc2)C(=O)/C1=C/c1cc2cc(C)ccc2nc1N1CCCCC1	48*	-12	0	1
O=[N+]([O-])/C=C/c1cn(Cc2ccc(F)cc2)c2ccccc12	80*	3	36*	18
O=C(Nc1nc(-c2cc(Cl)sc2Cl)cs1)c1ccc(Br)s1	-8	-29	-10	-10
CC(NS(=O)(=O)c1cccc(Cl)c1)C(=O)Nc1ccc(-c2nc3ccccc3s2)cc1 (configuration not stated)	10	-41	-5	-4
Cc1cc(NC(=O)CCC(=O)N(CC(=O)NCC2CCCO2)c2ccc3c(c2)OCCO3)no1 (configuration not stated)	·	-11	·	·
Cc1ccc(-n2cc3c(-c4cccc(Br)c4)nnc(C)c3n2)cc1	41*	-11	99*	-3
Cc1ccc(-n2nnnc2SCc2nnc(-c3ccccc3Br)o2)c(C)c1	47*	-28	-1	-6
O=C(CN1CCSCC1)N/N=C/c1ccc(F)c(F)c1	-10	-6	-6	-10
Cc1cc(C)cc(N(CC(=O)NCc2ccco2)S(=O)(=O)c2c(C)noc2C)c1	19	24	6	-3
Cc1cccc(C)c1N1CCN(c2ccc3nnc(C(F)(F)F)n3n2)CC1	48*	-16	19	-12
O=C(CC(c1ccccc1)c1ccco1)Nc1nccs1 (configuration not stated)	·	-29	·	-2
CCOc1ccc(C2=NNC(c3cccs3)=Nc3ccc(OCC)cc32)cc1	14	-48	0	47*
